Reference: ChEMBL document CHEMBL4346727, “Synthesis and pharmacological evaluation of novel N-Mannich bases derived from 5,5-diphenyl and 5,5-di(propan-2-yl)imidazolidine-2,4-dione core” (Bioorg Med Chem Lett, 2019)
The source made the active and inactive calls. Unless noted, the rule behind the calls is not given here.

Assays:
Rattus norvegicus [1] = assay: Anticonvulsant activity in Sprague-Dawley rat assessed as protection against 150 mA current-induced seizure at 30 mg/kg, po measured after 1 hr by maximal electroshock seizure test; format: functional, organism-based
Outline: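 Rats received 30 mg/kg orally and were given maximal electroshock at 0.25, 0.5, 1, 2, 4 and 6 h. Read-out is the number of rats protected out of four.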

[2] = Neurotoxicity in CD1 mouse at 25 mg/kg, ip measured after 4 hrs by rotarod test; conditions: in vivo
[3] = Neurotoxicity in CD1 mouse at 50 mg/kg, ip measured after 1 hr by rotarod test; conditions: in vivo
[4] = Protection index, ratio of TD50 for neurotoxicity in po dosed Sprague-Dawley rat by rotarod test to ED50 for anticonvulsant activity in po dosed Sprague-Dawley rat by maximal electroshock seizure test; format: toxicity, organism-based; conditions: in vivo, read-out: Ratio TD50/ED50
Mus musculus [5] = assay: Anticonvulsant activity in CD1 mouse assessed as protection against 32 mA current-induced seizure at 25 mg/kg, ip measured after 1 hr by 6 Hz psychomotor seizure test
[6] = Protection index, ratio of TD50 for neurotoxicity in ip dosed CD1 mouse by rotarod test to ED50 for anticonvulsant activity in ip dosed CD1 mouse by maximal electroshock seizure test; format: toxicity, organism-based; conditions: in vivo, read-out: Ratio TD50/ED50
[7] = Neurotoxicity in ip dosed CD1 mouse and measured after 0.5 hrs by rotarod test; format: toxicity, organism-based; conditions: in vivo
Outline: (§1)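 Mice dosed intraperitoneally at 30, 100 and 300 mg/kg, then tested on the rotarod at 0.5 h and 4 h. The value recorded is the minimum dose at which neurotoxicity appeared. A dash means no neurotoxicity at the top dose of 300 mg/kg.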

Mus musculus [8] = assay: Anticonvulsant activity in CD1 mouse assessed as protection against 32 mA current-induced seizure at 50 mg/kg, ip measured after 1 hr by 6 Hz psychomotor seizure test
Mus musculus [9] = assay: Anticonvulsant activity in CD1 mouse assessed as protection against subcutaneous pentylenetetrazole-induced seizures at 300 mg/kg, ip and measured after 0.5 hrs; format: functional, organism-based
Outline: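 Mice were screened after intraperitoneal doses of 30, 100 and 300 mg/kg in the maximal electroshock and subcutaneous pentylenetetrazole tests, examined at 0.5 and 4 h. The value recorded is the minimum dose showing activity. No activity up to 300 mg/kg is scored as absent.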

[10] = Neurotoxicity in ip dosed CD1 mouse model by rotarod test; format: toxicity, organism-based; conditions: in vivo
[11] = Neurotoxicity in CD1 mouse at 25 mg/kg, ip measured after 2 hrs by rotarod test; conditions: in vivo
[12] = Neurotoxicity in CD1 mouse at 50 mg/kg, ip measured after 4 hrs by rotarod test; conditions: in vivo
Rattus norvegicus [13] = assay: Anticonvulsant activity in po dosed Sprague-Dawley rat assessed as time to peak effect on protection against 32 mA current-induced seizure by 6 Hz psychomotor seizure test; format: functional
Mus musculus [14] = assay: Anti-inflammatory activity in CD1 mouse model assessed as formalin-induced nociception by measuring AUC during inflammatory phase at 11 mg/kg, ip measured for 5 mins by formalin test relative to control; format: functional
Mus musculus [15] = assay: Anticonvulsant activity in CD1 mouse assessed as protection against 32 mA current-induced seizure at 25 mg/kg, ip measured after 2 hrs by 6 Hz psychomotor seizure test
[16] = Neurotoxicity in ip dosed CD1 mouse and measured after 4 hrs by rotarod test; format: toxicity, organism-based; conditions: in vivo; outline: as §1
[17] = Neurotoxicity in Sprague-Dawley rat at 30 mg/kg, po measured after 30 mins by rotarod test; format: toxicity, organism-based; conditions: in vivo, 0.5 h
Outline: (§2)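 Rats given one oral dose of 30 mg/kg and tested on the rotarod at 0.25, 0.5, 1, 2, 4 and 6 h.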

Mus musculus [18] = assay: Anticonvulsant activity in ip dosed CD1 mouse assessed as protection against 50 mA current-induced seizures; format: functional
Outline: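 Median effective doses were quantified in the maximal electroshock, subcutaneous pentylenetetrazole and 6 Hz tests after intraperitoneal dosing in mice or oral dosing in rats, at the time of peak effect. ED50 values are reported with ranges in parentheses.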

[19] = Neurotoxicity in Sprague-Dawley rat at 30 mg/kg, po measured after 1 hr by rotarod test; format: toxicity, organism-based; conditions: in vivo; outline: as §2
[20] = Neurotoxicity in CD1 mouse at 25 mg/kg, ip measured after 30 mins by rotarod test; conditions: in vivo, 0.5 h
[21] = Neurotoxicity in Sprague-Dawley rat at 30 mg/kg, po measured after 15 mins by rotarod test; format: toxicity, organism-based; conditions: in vivo, 0.25 h; outline: as §2
Mus musculus [22] = assay: Potency index, ratio of phenytoin ED50 to compound ED50 for anticonvulsant activity in ip dosed CD1 mouse by 6 Hz psychomotor seizure test; format: functional

CN1CCN(CN2C(=O)NC(c3ccccc3)(c3ccccc3)C2=O)CC1
Activity (Rattus norvegicus [1]): Active
Activity [2]: Non-Toxic
Activity [3]: Non-Toxic
selectivity ratio [4]: > 13
Activity (Mus musculus [5]): Active
selectivity ratio [6]: 6.78
minimal neurotoxic dose [7]: 100 mg/kg
Activity (Mus musculus [8]): Active
MED (Mus musculus [9]): inactive
TD50 [10]: 75.5 mg/kg
Activity [11]: Non-Toxic
Activity [12]: Non-Toxic
Time (Rattus norvegicus [13]): 2 h
Activity (Mus musculus [14]): 90.3%
Activity (Mus musculus [15]): inactive
MTC [16]: 100 mg/kg
Activity [17]: Non-Toxic
ED50 (Mus musculus [18]): 11.1 mg/kg
Activity [19]: Non-Toxic
Activity [20]: Non-Toxic
Activity [21]: Non-Toxic
Ratio ED50 (Mus musculus [22]): 5
